Laboratory results from ChEMBL document CHEMBL2311339, “Identification of GZD824 as an orally bioavailable inhibitor that targets phosphorylated and nonphosphorylated breakpoint cluster region-Abelson (Bcr-Abl) kinase and overcomes clinically acquired mutation-induced resistance against imatinib” (J Med Chem, 2013).
Calls of active or inactive are those of the source. No cut-off for these calls is given here.

Assays:
[1] = molecular target: T1, Tyrosine-protein kinase ABL1 (Homo sapiens, UniProt P00519, E255K); test: Binding affinity to phosphorylated ABL1 E255K mutant (unknown origin) after 1 hr
[2] = molecular target: Platelet-derived growth factor receptor beta (Homo sapiens) (UniProt P09619); test: Binding affinity to PDGFRbeta (unknown origin) at 10 nM after 2 hrs by FRET assay
Platelet-derived growth factor receptor beta (Homo sapiens), sequence (P09619 whole entry): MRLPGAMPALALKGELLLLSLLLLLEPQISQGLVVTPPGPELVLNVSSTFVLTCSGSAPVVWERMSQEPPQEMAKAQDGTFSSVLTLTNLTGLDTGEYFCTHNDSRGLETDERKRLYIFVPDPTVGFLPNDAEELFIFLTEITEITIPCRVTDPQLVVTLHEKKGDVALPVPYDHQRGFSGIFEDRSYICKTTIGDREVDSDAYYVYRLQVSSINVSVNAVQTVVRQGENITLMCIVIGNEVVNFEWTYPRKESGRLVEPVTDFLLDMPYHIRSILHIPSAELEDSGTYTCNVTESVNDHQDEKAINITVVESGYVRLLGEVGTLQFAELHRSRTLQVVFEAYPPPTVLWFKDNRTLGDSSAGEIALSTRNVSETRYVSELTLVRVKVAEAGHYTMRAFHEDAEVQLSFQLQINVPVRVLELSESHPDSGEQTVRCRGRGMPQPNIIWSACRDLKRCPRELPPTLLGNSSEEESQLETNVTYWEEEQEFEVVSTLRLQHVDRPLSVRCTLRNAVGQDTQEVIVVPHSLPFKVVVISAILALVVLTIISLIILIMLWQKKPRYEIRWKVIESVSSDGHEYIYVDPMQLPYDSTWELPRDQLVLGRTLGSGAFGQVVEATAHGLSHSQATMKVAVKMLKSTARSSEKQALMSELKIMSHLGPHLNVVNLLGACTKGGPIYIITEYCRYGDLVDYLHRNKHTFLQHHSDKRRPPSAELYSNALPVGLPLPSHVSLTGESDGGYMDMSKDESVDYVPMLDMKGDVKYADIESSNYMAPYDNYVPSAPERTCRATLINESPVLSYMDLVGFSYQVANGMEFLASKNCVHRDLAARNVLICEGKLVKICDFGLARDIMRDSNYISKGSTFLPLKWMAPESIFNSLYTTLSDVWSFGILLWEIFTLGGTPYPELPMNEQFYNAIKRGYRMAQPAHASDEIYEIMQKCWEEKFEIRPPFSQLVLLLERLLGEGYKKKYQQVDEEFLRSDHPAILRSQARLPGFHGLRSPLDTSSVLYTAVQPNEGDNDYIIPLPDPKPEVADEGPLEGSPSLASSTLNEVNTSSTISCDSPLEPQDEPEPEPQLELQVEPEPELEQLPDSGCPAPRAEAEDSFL

[3] = molecular target: T1, Tyrosine-protein kinase ABL1; test: Inhibition of human recombinant ABL1 E255K mutant expressed in insect cells after 30 mins by FRET assay; format: cell-based
[4] = molecular target: T2, Tyrosine-protein kinase ABL1 (Homo sapiens, UniProt P00519, H396P); format: cell-based
[5] = molecular target: Proto-oncogene tyrosine-protein kinase Src (Homo sapiens) (UniProt P12931); test: Binding affinity to SRC (unknown origin) at 10 nM after 2 hrs by FRET assay
Proto-oncogene tyrosine-protein kinase Src (Homo sapiens), sequence (P12931 2-536 limits assumed): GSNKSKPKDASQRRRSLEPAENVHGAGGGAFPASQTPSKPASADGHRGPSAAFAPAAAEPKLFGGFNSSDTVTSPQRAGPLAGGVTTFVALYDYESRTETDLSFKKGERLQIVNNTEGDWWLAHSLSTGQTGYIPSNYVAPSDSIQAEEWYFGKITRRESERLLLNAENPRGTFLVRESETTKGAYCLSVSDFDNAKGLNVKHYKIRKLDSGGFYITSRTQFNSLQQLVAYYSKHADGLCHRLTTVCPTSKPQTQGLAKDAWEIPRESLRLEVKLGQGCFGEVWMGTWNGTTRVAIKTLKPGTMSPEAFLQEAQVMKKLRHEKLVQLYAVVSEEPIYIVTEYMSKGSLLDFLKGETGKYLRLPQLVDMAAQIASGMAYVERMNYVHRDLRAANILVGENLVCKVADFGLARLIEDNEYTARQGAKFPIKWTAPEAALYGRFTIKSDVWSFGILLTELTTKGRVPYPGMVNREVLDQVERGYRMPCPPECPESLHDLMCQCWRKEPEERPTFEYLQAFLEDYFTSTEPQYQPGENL

[6] = Cytotoxicity against mouse BA/F3 cells expressing BCR-ABL F317V mutant assessed as growth inhibition after 72 hrs by CCK-8 assay; conditions: BaF3, 72 h
[7] = Antitumor activity against mouse BA/F3 cells expressing BCR-ABL T315I mutant allografted in SCID mouse assessed as increase in median survival at 10 mg/kg/day, po qd for 10 days; format: functional, BaF3
Procedure, shortened: (§1)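 Ba/F3 Bcr-Abl T315I cells stably carrying firefly luciferase, in saline, were injected i.v. into SCID nude mice (2 × 10^6 cells/0.1 mL). Imaging began 5−7 days later: i.p. D-luciferin, halothane anaesthesia, images after 5 min. Mice were randomised by signal and dosed by oral gavage once daily for 10 days (5, 10, 20 mg/kg/day; imatinib 100 mg/kg; vehicle). Luminescence was quantified; survival by Kaplan−Meier with log-rank test.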

[8] = molecular target: Proto-oncogene tyrosine-protein kinase receptor Ret (Homo sapiens) (UniProt P07949); test: Binding affinity to RET (unknown origin) at 10 nM after 2 hrs by FRET assay
Proto-oncogene tyrosine-protein kinase receptor Ret (Homo sapiens), sequence (P07949 whole entry): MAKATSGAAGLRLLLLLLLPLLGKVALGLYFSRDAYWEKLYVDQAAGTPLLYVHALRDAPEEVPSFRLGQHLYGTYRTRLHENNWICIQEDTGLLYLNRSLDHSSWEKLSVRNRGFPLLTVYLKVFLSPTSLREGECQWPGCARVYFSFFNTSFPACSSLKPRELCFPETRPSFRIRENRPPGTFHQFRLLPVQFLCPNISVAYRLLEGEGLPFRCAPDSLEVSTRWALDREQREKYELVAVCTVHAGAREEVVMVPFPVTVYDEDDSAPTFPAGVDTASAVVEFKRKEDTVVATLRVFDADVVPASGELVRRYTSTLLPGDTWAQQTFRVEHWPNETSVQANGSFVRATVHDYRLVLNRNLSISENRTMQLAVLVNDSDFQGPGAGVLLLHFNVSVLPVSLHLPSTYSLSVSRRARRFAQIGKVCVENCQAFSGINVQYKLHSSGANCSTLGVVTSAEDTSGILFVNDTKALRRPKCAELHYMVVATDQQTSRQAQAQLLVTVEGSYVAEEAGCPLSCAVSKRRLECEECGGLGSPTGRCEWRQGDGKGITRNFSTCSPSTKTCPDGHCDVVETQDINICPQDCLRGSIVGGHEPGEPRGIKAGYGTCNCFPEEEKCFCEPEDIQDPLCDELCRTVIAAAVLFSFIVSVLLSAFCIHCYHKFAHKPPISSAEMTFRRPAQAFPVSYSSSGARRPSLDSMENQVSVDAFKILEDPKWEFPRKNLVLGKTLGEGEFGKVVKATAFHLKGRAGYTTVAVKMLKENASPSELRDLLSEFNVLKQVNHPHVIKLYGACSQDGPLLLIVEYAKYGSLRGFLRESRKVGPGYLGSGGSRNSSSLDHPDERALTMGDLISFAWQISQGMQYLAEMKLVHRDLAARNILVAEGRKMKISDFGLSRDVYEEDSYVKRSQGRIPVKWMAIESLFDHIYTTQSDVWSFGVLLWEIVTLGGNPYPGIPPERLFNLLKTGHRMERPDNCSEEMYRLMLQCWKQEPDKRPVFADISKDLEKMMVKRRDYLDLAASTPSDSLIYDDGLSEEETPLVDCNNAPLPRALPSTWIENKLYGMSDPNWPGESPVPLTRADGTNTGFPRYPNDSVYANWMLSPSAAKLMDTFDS

[9] = molecular target: Receptor-type tyrosine-protein kinase FLT3 (Homo sapiens) (UniProt P36888); test: Binding affinity to FLT3 (unknown origin) at 10 nM after 2 hrs by FRET assay
BaF3 [10] = test: Antitumor activity against mouse BA/F3 cells expressing BCR-ABL F317L mutant allografted in po dosed SCID mouse assessed as reduction of hepatosplenomegaly administered qd for 14 days; format: functional, organism-based
[11] = Mean residence time in rat at 5 mg/kg, iv; format: ADME, organism-based; set-up: dose 5 mg/kg, route intravenous; conditions: in vivo
Procedure, shortened: (§2)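 Bismesylate salt given to rats as a single iv dose of 5 mg/kg or a single oral dose of 25 mg/kg. Plasma drug levels were followed over time to derive the PK parameters. The 12 h and 24 h plasma levels come from the oral 25 mg/kg dose.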

Caco-2 = test: Efflux ratio of permeability from […] in human Caco2 cells; format: ADME, cell-based
[12] = molecular target: Tyrosine-protein kinase ABL1 (Homo sapiens, UniProt P00519, Q252H); test: Binding affinity to non phosphorylated ABL1 Q252H mutant (unknown origin) after 1 hr
[13] = Cytotoxicity against mouse BA/F3 cells expressing BCR-ABL Y253F mutant assessed as growth inhibition after 72 hrs by CCK-8 assay; conditions: BaF3, 72 h
[14] = molecular target: Platelet-derived growth factor receptor alpha (Homo sapiens) (UniProt P16234); test: Binding affinity to PDGFRalpha (unknown origin) at 10 nM after 2 hrs by FRET assay
Platelet-derived growth factor receptor alpha (Homo sapiens), sequence (P16234 whole entry): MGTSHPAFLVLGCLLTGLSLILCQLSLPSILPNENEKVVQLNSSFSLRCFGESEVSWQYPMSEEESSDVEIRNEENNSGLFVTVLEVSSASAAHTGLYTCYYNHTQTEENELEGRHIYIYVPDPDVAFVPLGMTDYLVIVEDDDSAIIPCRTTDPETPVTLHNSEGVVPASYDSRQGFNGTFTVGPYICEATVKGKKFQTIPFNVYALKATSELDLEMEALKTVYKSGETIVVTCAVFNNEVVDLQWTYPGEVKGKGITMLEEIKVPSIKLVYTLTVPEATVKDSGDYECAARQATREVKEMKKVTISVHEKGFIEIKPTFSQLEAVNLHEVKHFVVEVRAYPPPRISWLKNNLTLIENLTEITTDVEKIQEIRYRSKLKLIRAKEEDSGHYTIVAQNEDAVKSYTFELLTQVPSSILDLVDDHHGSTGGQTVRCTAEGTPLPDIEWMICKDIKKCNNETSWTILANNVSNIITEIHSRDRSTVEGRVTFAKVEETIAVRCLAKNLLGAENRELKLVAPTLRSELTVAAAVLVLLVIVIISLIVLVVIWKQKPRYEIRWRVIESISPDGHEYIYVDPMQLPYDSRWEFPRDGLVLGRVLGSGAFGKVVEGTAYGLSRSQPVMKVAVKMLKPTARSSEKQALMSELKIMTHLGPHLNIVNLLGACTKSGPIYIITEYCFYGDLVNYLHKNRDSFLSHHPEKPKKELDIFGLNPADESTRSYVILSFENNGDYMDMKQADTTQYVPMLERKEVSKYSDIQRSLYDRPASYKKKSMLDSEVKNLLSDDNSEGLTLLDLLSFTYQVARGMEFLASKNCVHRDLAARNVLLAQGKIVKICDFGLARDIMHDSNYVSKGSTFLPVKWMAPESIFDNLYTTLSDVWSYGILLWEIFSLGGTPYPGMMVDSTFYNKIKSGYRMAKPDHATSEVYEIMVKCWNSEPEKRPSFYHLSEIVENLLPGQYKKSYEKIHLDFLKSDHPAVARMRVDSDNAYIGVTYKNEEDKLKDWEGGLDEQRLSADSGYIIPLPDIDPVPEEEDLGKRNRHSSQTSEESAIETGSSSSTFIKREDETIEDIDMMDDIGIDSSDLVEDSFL

BaF3 [15] = test: Antitumor activity against mouse BA/F3 cells expressing BCR-ABL G250E mutant allografted in po dosed SCID mouse assessed as reduction of hepatosplenomegaly administered qd for 14 days; format: functional, organism-based
BaF3 [16] = test: Antitumor activity against mouse BA/F3 cells expressing wild type BCR-ABL allografted in SCID mouse assessed as inhibition of tumor growth at 50 to 100 mg/kg/day, po qd for 14 days; format: functional, organism-based
Procedure, shortened: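 Ba/F3 cells stably expressing Bcr-Abl (wild type or mutant) were grown in RPMI 1640 with 10% FBS and no IL-3, then suspended in saline (2.5 × 10^7 cells/mL) and given as 0.2 mL s.c. in the right flank. Groups were randomised at 100−200 mm3. Once-daily oral gavage for 14 days in DMSO/Cremophor/ethanol/saline vehicle; reference imatinib 50 or 100 mg/kg/day. Volume L × W²/2 every 2 days; n = 10; t test versus vehicle.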

[17] = molecular target: Epithelial discoidin domain-containing receptor 1 (Homo sapiens) (UniProt Q08345); test: Binding affinity to DDR1 (unknown origin) at 10 nM after 2 hrs by FRET assay
Epithelial discoidin domain-containing receptor 1 (Homo sapiens), sequence (Q08345 whole entry, the tested form may be a part): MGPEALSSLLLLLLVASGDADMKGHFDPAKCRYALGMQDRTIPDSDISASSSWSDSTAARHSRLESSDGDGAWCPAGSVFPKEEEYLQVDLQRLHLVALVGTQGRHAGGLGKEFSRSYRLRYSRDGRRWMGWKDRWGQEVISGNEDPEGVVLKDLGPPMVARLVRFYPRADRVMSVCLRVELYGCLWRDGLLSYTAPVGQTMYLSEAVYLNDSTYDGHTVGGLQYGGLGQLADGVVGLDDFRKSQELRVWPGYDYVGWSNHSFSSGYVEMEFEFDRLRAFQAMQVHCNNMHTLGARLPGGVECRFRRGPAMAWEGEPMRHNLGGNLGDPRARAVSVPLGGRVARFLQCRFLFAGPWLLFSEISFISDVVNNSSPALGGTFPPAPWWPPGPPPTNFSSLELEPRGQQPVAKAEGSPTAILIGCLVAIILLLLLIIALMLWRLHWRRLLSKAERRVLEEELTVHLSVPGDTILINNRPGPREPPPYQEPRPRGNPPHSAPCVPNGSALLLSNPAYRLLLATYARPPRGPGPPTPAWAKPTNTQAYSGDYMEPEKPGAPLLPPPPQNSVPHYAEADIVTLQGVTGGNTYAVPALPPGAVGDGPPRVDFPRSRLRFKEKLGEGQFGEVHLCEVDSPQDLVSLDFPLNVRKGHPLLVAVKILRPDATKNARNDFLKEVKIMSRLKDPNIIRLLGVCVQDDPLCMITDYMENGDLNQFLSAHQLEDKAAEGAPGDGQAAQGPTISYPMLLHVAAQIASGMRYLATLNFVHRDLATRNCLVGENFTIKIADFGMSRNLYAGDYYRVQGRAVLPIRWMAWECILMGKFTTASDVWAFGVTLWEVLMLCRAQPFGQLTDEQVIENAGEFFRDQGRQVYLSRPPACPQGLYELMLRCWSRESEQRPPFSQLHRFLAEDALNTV

BaF3 [18] = test: Antitumor activity against mouse BA/F3 cells expressing BCR-ABL T315I mutant allografted in SCID mouse assessed as complete suppression of cell proliferation at 20 mg/kg/day, po qd for 10 days; format: functional, organism-based; procedure, shortened: as §1
Cytochrome P450 2D6 = Cytochrome P450 2D6 (Homo sapiens, UniProt P10635); test: Inhibition of human recombinant CYP2D6 at 30 uM after 30 mins; format: ADME; conditions: recombinant enzyme, 0.5 h
cells [19] = conditions: Mus musculus, BaF3, 72 h
[20] = Clearance in rat at 5 mg/kg, iv; format: ADME, organism-based; set-up: dose 5 mg/kg, route intravenous; conditions: in vivo; procedure, shortened: as §2
cells [21] = conditions: Mus musculus, BaF3, 72 h; remark: listed apart in the source
[22] = molecular target: Tyrosine-protein kinase ABL1 (Homo sapiens, UniProt P00519, G250E); format: cell-based
[23] = molecular target: T2, Tyrosine-protein kinase ABL1; test: Binding affinity to non phosphorylated ABL1 H396P mutant (unknown origin) after 1 hr
[24] = molecular target: Fibroblast growth factor receptor (Homo sapiens) (UniProt P22607+P11362+P22455+P21802); test: Binding affinity to FGFR (unknown origin) at 10 nM after 2 hrs by FRET assay; format: protein assay
[25] = Cytotoxicity against mouse BA/F3 cells expressing BCR-ABL E359V mutant assessed as growth inhibition after 72 hrs by CCK-8 assay; conditions: BaF3, 72 h
[26] = Half life in rat liver microsomes at 1 uM; format: ADME, Microsome
[27] = Cytotoxicity against mouse BA/F3 cells expressing BCR-ABL Y253H mutant assessed as growth inhibition after 72 hrs by CCK-8 assay; conditions: BaF3, 72 h
BaF3 [28] = test: Antitumor activity against mouse BA/F3 cells expressing BCR-ABL T315I mutant allografted in SCID mouse assessed as suppression of cell proliferation at 1 to 20 mg/kg/day, po qd for 10 days; format: functional, organism-based
[29] = molecular target: Serine/threonine-protein kinase B-raf (Homo sapiens) (UniProt P15056); test: Binding affinity to BRAF (unknown origin) at 10 nM after 2 hrs by FRET assay
[30] = molecular target: Tyrosine-protein kinase ABL1 (Homo sapiens, UniProt P00519, T315I); test: Binding affinity to non phosphorylated ABL1 T315I mutant (unknown origin) after 1 hr
BaF3 [31] = test: Antitumor activity against mouse BA/F3 cells expressing BCR-ABL T315I mutant allografted in SCID mouse assessed as increased survival at 1 to 20 mg/kg/day, po qd for 10 days; format: functional, organism-based
[32] = Cytotoxicity against mouse BA/F3 cells expressing wild type BCR-ABL assessed as growth inhibition after 72 hrs by CCK-8 assay; conditions: BaF3, 72 h

**Q.** For Cc1ccc(C(=O)Nc2ccc(CN3CCN(C)CC3)c(C(F)(F)F)c2)cc1C#Cc1cnc2[nH]ncc2c1 [OLVEREMBATINIB], which Kd [1] is on record?
**A.** 0.28 nM

**Q.** What about the Activity [2] of the same molecule?
**A.** inactive

**Q.** And the IC50 [3]?
**A.** 0.27 nM

**Q.** And the IC50 [4]?
**A.** 0.35 nM

**Q.** What about the Activity [5] of the same molecule?
**A.** inactive

**Q.** And the IC50 [6]?
**A.** 4 nM

**Q.** And the Survival [7]?
**A.** 24.6 days

**Q.** What about the Activity [8] of the same molecule?
**A.** inactive

**Q.** What about the Activity [9] of the same molecule?
**A.** inactive

**Q.** And the Activity (BaF3 [10])?
**A.** Active

**Q.** And the MRT [11]?
**A.** 6.7 h

**Q.** And the Ratio (Caco-2)?
**A.** 0.9

**Q.** And the Kd [12]?
**A.** 0.46 nM

**Q.** And the IC50 [13]?
**A.** 11 nM

**Q.** And the Activity [14]?
**A.** inactive

**Q.** And the Activity (BaF3 [15])?
**A.** Active

**Q.** And the TGI (BaF3 [16])?
**A.** Dose-dependent effect

**Q.** And the Activity [17]?
**A.** inactive

**Q.** What about the Activity (BaF3 [18]) of the same molecule?
**A.** Active

**Q.** And the “inhibition (INH)” value (Cytochrome P450 2D6)?
**A.** Not Active

**Q.** What about the IC50 (cells [19]) of the same molecule?
**A.** 6 nM

**Q.** And the clearance [20]?
**A.** 28.3 mL/min/kg

**Q.** What about the IC50 (cells [21]) of the same molecule?
**A.** 7.1 nM

**Q.** And the IC50 [22]?
**A.** 0.71 nM

**Q.** What about the Kd [23] of the same molecule?
**A.** 0.18 nM

**Q.** And the Activity [24]?
**A.** inactive

**Q.** What about the IC50 [25] of the same molecule?
**A.** 2.3 nM

**Q.** And the half-life at 1 µM [26]?
**A.** 0.933 h

**Q.** And the IC50 [27]?
**A.** 3 nM

**Q.** What about the Activity (BaF3 [28]) of the same molecule?
**A.** Dose-dependent effect

**Q.** And the Activity [29]?
**A.** inactive

**Q.** What about the Kd [30] of the same molecule?
**A.** 0.71 nM

**Q.** And the Activity (BaF3 [31])?
**A.** Dose-dependent effect

**Q.** And the IC50 [32]?
**A.** 1 nM
